In ChEMBL document CHEMBL4513216, “Probing the Open Global Health Chemical Diversity Library for Multistage-Active Starting Points for Next-Generation Antimalarials” (ACS Infect Dis, 2020) one finds cytotoxicity data, which are given here for 96 compounds.

The data set in a line: Toxicity liver stage against HepG2, at 10uM. The conditions noted are these: human, HepG2-A16-CD81EGFP cells; read-out: INHIBITION
It counts as cell-based. The arrangement: test concentration 10 uM, cell line HepG2-A16-CD81EGFP. The procedure, abridged:
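Uninfected HepG2-A16-CD81EGFP cells, 3 × 10^3 per well, 1536-well, plated on prespotted compound at 10 μM final, parasite-free screening media added to match infected plates; puromycin 10 μM positive, DMSO 0.5% negative; run in parallel with 48 h PbLuc assay at 37 °C, 5% CO2; viability by CellTiter-Glo luminescence, normalized to controls.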
Regarding `COc1cccc(CN2CCCC3(CCN(C(=O)c4ccco4)C3)C2)c1` (stereo unspecified), the cytotoxicity at 10 µM is 6.34%. The result for `O=C(NCc1cccs1)C1CNCC12CCOCC2` (stereo unspecified) reads -5.43%. In the case of `CC(=O)N1CCCC1c1nc(C)cc(-c2ccc(F)cc2)n1` (stereo unspecified), the cytotoxicity at 10 µM came to 9.88%. For `Cc1ccc(-c2nc(CN3CCOCC3)no2)cc1N1CCNC1=O`, the cytotoxicity at 10 µM was -5.73%. As for `Cc1noc(Cl)c1CC(=O)NCCOc1ccc(F)cc1F`, the cytotoxicity at 10 µM was -2.64%. As for `CCOc1ccc(C(=O)Nc2c(C)nc3cccc(C)n3c2=O)cc1`, the figure is 8.99%. As for `COc1ccc(C(=O)N2CCC3(CCC(=O)N(C(C)C)C3)CC2)cc1C`, the figure is -3.47%. `O=C(NCC1(N2CCOCC2)CCSC1)Nc1ccc(F)cc1` (stereo unspecified): the cytotoxicity at 10 µM was -10.2%. With `CN(C)Cc1cc(=O)n2c(n1)CN(CC1CCOCC1)CCC2`, the cytotoxicity at 10 µM turned out to be 6.37%.

Regarding `CC(NC(C)(C)CN)c1ccccc1` (stereo unspecified), the cytotoxicity at 10 µM stood at 2.62%. The result for `CC(NC(=O)NC1CCN(Cc2ccncc2)CC1)c1ccc(F)cc1` (stereo unspecified) reads 7.9%; that for `CCn1cc(CN2CCCN(C3Cc4ccccc4C3)CC2)cn1`, 2.66%; that for `C[C@@H]1C[C@H]2CN(C(=O)c3cccc4c3OCCO4)C[C@H]2O1`, -0.726%.

Regarding `COc1ccc(CCC(=O)N2CCCC(n3cncn3)C2)cc1` (stereo unspecified), the cytotoxicity at 10 µM is -21%.

For the compound `CCSCc1ccc(C(=O)N2CCCN(CC)CC2)cc1`, the cytotoxicity at 10 µM was -5.95%. As for `CN1C[C@H](O)[C@]2(CCN(Cc3ccc(OC(F)(F)F)cc3)C2)S1(=O)=O`, the figure is -5.57%. The result for `COCc1ccccc1C(=O)OCc1noc(C)n1` reads 7.01%. As for `Cc1noc(C)c1CNC(=O)N(C)C1CCN(c2ccccc2)C1=O` (stereo unspecified), the figure is -8.63%. Turning to `CC(C)(C)OC(=O)N1CC(=O)N(CCc2ccccc2)CC(O)C1` (stereo unspecified), the cytotoxicity at 10 µM is -12.9%.

Regarding `O=C(c1cnccn1)N1CC[C@@H]2CO[C@@H](CN3CCCC3)[C@@H]2C1`, the cytotoxicity at 10 µM is -1.19%.

With `Cc1noc(C2CCN(C(C)c3nc(C4CC4)no3)CC2)n1` (stereo unspecified), the cytotoxicity at 10 µM is 7.57%. The result for `CCCN1CCN(Cc2cccc(OCC(N)=O)c2)[C@H]2CS(=O)(=O)C[C@H]21` reads 2.77%. As for `CS(=O)(=O)c1snnc1C1CCN(Cc2ccncc2)CC1`, the figure is 2.31%. The result for `O=C(NC1CCCCNC1=O)c1cc2ccccc2[nH]c1=O` (stereo unspecified) reads -6.08%. For the compound `Cc1noc(C)c1CNC(=O)N1CCN(CC2CC2)CC1`, the cytotoxicity at 10 µM is -6.48%. The result for `COc1c(CNCc2ccnc(N(C)C)c2)c(C(C)C)nn1C` reads -6.3%. Take `NCC1(c2cccc(C(F)(F)F)c2)CCCC1`: the cytotoxicity at 10 µM is -5.7%. As for `N#Cc1cc2c(=O)n(CC(O)C(F)(F)F)ccc2[nH]c1=O` (stereo unspecified), the figure is -1.99%; as for `CC(C)(C)c1nc(CNC(=O)N2CCc3ccccc3C2CO)no1` (stereo unspecified), 6.56%. `Cn1cccc1C(=O)NCc1cn2c(n1)CN(CC1CCOC1)CC2` (stereo unspecified): the cytotoxicity at 10 µM was -99.7%. In the case of `CC(=O)Nc1ccc(Oc2ccc3c(c2)OCO3)nc1`, the cytotoxicity at 10 µM is -8.6%. On to `CCc1c(C(=O)N2CC[C@H](N3CCOCC3)[C@H](CCCO)C2)csc1C`, for which the cytotoxicity at 10 µM was -141%. The result for `CSCc1cccc(S(=O)(=O)N2CCCCC2)c1` reads 6.61%; that for `COCCN(C)C[C@@H]1CN(C(=O)c2ccoc2)C[C@@H]1CO`, -18.4%. With `OCC1CCCN1c1cc(NCCc2ccsc2)ncn1` (stereo unspecified), the cytotoxicity at 10 µM worked out at 8.51%. As for `O=C1[C@H]2CN(Cc3ccco3)C[C@H]2CN1c1ccsc1`, the figure is -71.9%; as for `CCCc1noc(CCC(=O)N2CCCC(n3ccnc3C)C2)n1` (stereo unspecified), -4.39%; as for `O=C(NCCCN1CCN(c2ncccn2)CC1)Nc1ccccn1`, -7.48%.

As to `COC(=O)N1CCC(c2nnc(Cn3ccnc3)n2C)CC1`, the cytotoxicity at 10 µM was -110%.

For the compound `CN1CCC(n2nc(CC3CC3)nc2-c2ccc(F)cc2Cl)CC1`, the cytotoxicity at 10 µM is -1.84%. The result for `COc1cccc(F)c1C(C)NC(=O)NCCc1ccc(C)nc1` (stereo unspecified) reads -2.13%; that for `COc1cc(CN)c(OC)c2c1OCO2`, -1.29%. The result for `CC(C)NC(=O)Nc1ccc(CNCc2ccc(OC(F)F)cc2)cc1` reads -3.95%. On to `CCCn1ccc(C(=O)N2CCOC(c3nc(-c4cccs4)no3)C2)n1` (stereo unspecified), for which the cytotoxicity at 10 µM is 8.54%. As for `O=C(CCN1CCOCC1)Nc1cccc(CNCc2ccsc2)c1`, the figure is -4.66%. On to `Cc1cc2c(cc1C(=O)N1CC[C@H](CO)[C@@H](O)C1)OCCO2`, for which the cytotoxicity at 10 µM is -10.8%. The result for `O=C(O)c1c[nH]c2cc(NS(=O)(=O)c3ccc(Cl)cc3F)ccc12` reads -1.2%; that for `CC(CNCc1ccncc1)Oc1ccccn1` (stereo unspecified), -1.71%; that for `CCN1CCOCC2(CCCN(C(=O)c3conc3C)C2)C1` (stereo unspecified), 2.82%. `Fc1cccc(CN2C[C@@H]3CN(c4ncccn4)C[C@@H]3C2)c1`: the cytotoxicity at 10 µM came to 6.81%. Consider `CN(C)S(=O)(=O)N1C[C@H]2CCC[C@@]2(COCC2CC2)C1`, for which the cytotoxicity at 10 µM stood at 6.13%. The result for `COc1ccc(NC(=O)Cn2nc(C)c(C)cc2=O)cc1OC` reads -20.4%; that for `Cc1ccc(N2CCCC(Nc3nn4cc(C)nc4s3)C2)nn1` (stereo unspecified), -5.78%. The result for `CCS(=O)(=O)c1ccc(N2CCC(NC(C)=O)CC2)cc1` reads 10.6%; that for `CCNC(=O)NC(c1ccc(C)cc1)c1cccc(S(C)(=O)=O)c1` (stereo unspecified), -5.82%.

As for `Cc1ncsc1CCN(C)C(=O)CN1CCOc2ccccc2C1`, the cytotoxicity at 10 µM came to 5.72%. The result for `COCCC(=O)NCC1Cn2nnc(-c3cccc(F)c3)c2CO1` (stereo unspecified) reads 0.0508%; that for `CC(=O)N1CCCC(c2ccc(N3CCN(C)CC3)cn2)C1` (stereo unspecified), -28.9%. Regarding `O=C1CC2(CCCC2)CC(=O)N1Cc1ncccn1`, the cytotoxicity at 10 µM is 1.27%. As for `Cc1nc(C(=O)N2CCN(S(C)(=O)=O)CC2)c(-c2ccccc2Cl)s1`, the figure is 4.37%. Turning to `Cc1ccc(CN2Cc3nnn(C)c3C(COCC(=O)N(C)C)C2)s1` (stereo unspecified), the cytotoxicity at 10 µM came to 10.1%. The result for `CC(=O)N1CCN(C(=O)NCc2ccccc2Cn2ccnc2)CC1` reads 0.243%; that for `COc1ccc(OCC(=O)NS(=O)(=O)c2cc(C)ccc2C)cc1`, 7.19%. For the compound `CCN1CCC(CNC(=O)C(c2ccccc2F)N(C)C)(N(C)C)CC1` (stereo unspecified), the cytotoxicity at 10 µM is -1.7%. On to `COc1ccccc1CNC(=O)CN(C)C(C)c1ccon1` (stereo unspecified), for which the cytotoxicity at 10 µM is -4.29%. The result for `COc1ncccc1CN1CCC2(CCCN2S(C)(=O)=O)CC1` reads 8.86%; that for `O=C(CC1CC1)N1C[C@H]2CN(CC3CC3)C(=O)[C@H]2C1`, 3.91%; that for `CCn1c(C)nnc1SCCNc1nc(C)ncc1S(C)(=O)=O`, -4.19%. The result for `Cc1ccc(NC2CCN(C(=O)CCc3ccsc3)CC2)nn1` reads 4.3%. As for `Cc1ccc(NC(=O)N2CC(C(=O)NC(C)C)C3(CCOCC3)C2)cc1` (stereo unspecified), the cytotoxicity at 10 µM was -74.3%. Consider `COCC(=O)Nc1ccc(N2CCC(OC)CC2)c(C(F)(F)F)c1`, for which the cytotoxicity at 10 µM was -0.0399%. The result for `CC(C)C[C@H](N)c1nnc(SCC(=O)Nc2ccc(Br)cc2)o1` reads -4.99%.

Regarding `Cc1csc2c(N3CCC(NCCCc4ccncc4)CC3)ncnc12`, the cytotoxicity at 10 µM is -1.54%. The result for `CCO[C@@H]1CC[C@H]2[C@H]1OCCN2CC1CCC1` reads 11.2%.

As for `O=C(CCCNC(=O)Nc1ccc(F)cc1)Nc1cn[nH]c1`, the cytotoxicity at 10 µM came to 9.37%. As for `CCOc1ccc(CNC(=O)N2CCCC(CO)C2)cc1F` (stereo unspecified), the figure is 8.21%; as for `c1ccc(CCCN2CC(n3cccn3)C2)cc1`, -3.83%. Regarding `CC1N(CC2CC2)C(=O)COC12CCN(C(=O)c1cscn1)CC2` (stereo unspecified), the cytotoxicity at 10 µM is -8.04%. Consider `Cc1ccc(CN2CCc3ncnc(OC(C)C)c3CC2)s1`, for which the cytotoxicity at 10 µM was determined as 22.8%. The result for `Cc1ccc2c(c1)CCC21CCN(C(=O)CO)CC1` reads -8.13%; that for `CC1CN(C(=O)NCc2cnn(-c3ccc(F)cc3F)c2)CCO1` (stereo unspecified), 2.18%.

In the case of `Cn1ccnc1CNc1nccc(-c2ncnn2C)n1`, the cytotoxicity at 10 µM was -6.47%. Regarding `O=C(c1ccc(OCC2CC2)cc1)N1CCOCC1c1ncon1` (stereo unspecified), the cytotoxicity at 10 µM worked out at 1.79%. `CCCc1nnc(NCCc2noc(C3CCC3)n2)o1`: the cytotoxicity at 10 µM is -8.22%.

Take `CCc1cc(CNC(=O)NCC(c2ccco2)N2CCCC2)[nH]n1` (stereo unspecified): the cytotoxicity at 10 µM stood at 0.238%. Turning to `CC(C)n1cnnc1Cn1c(=O)ccc2ccccc21`, the cytotoxicity at 10 µM was 5.62%. As to `CO[C@H]1CCN(c2ncc(F)cn2)[C@@H]2CN(Cc3ccco3)C[C@H]12`, the cytotoxicity at 10 µM was found to be 13.5%. The result for `Cn1ccnc1CCC1CCCCN1Cc1cnc(N2CCCC2)nc1` (stereo unspecified) reads 1.43%. As for `O=C(NCc1cccs1)[C@@H]1CC[C@@H]2[C@@H](CCN2c2ncccn2)O1`, the figure is -0.53%. The result for `CNC(=O)CN([C@H]1C[C@H]2CCOC[C@H]2C1)S(=O)(=O)c1ccccc1` reads -1.63%; that for `CCC(=O)Nc1cc(Br)cnc1OCC(F)(F)F`, -1.24%. `CN(Cc1ccc(C2CC(=O)Nc3n[nH]cc32)o1)S(C)(=O)=O` (stereo unspecified): the cytotoxicity at 10 µM is -13.8%. As for `O=C(c1ccc(-c2ccoc2)nc1)N1CCCN(C2CCCCC2)CC1`, the figure is 7.69%; as for `CCn1ncc2c1C(COCC1CC1)CN(S(=O)(=O)N(C)C)C2` (stereo unspecified), -10.4%; as for `COc1c(CNCc2cccc(C(=O)N(C)C)c2)c(C)nn1C`, -16.9%.

For the compound `Cc1cnc(CNC(=O)NCCOc2ncccc2Cl)s1`, the cytotoxicity at 10 µM amounted to 8.35%.
